# Source: PubChem BioAssay
# RGS4 pot = potentiators or activators of RGS4. 310,000 tested, 0.92% active. B-score at 10 µM. HEK293 M3R/inducible RGS4, carbachol calcium flux Fluo4; active compounds read low;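 active = B-score of the integrated calcium signal more than 4 SD below the library mean, with starting fluorescence not abnormally high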;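 also: negative B-score means reduced calcium response which marks RGS4 activation or potentiation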
#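 Assay system: HEK293 FlpIn-TREx cells, stable M3R, doxycycline-inducible RGS4 / Probe or stimulus: carbachol, ECmax concentration / Times: overnight RGS4 induction, 30 min dye load 37 °C, 20 min compound RT / Signal: kinetic calcium fluorescence imaging with Fluo4-AM dye, 2 µM / Measure: Agonist-evoked peak-minus-minimum fluorescence over baseline, integrated ratio, B score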
# MrgX1 antag = blocks BAM8-22 activation of human MrgX1 receptor; 310,000 tested, 1.3% active; Q96LB2; MRGX1-HEK293 calcium flux, Fluo-4, BAM8-22 antagonism; active compounds read low; B-score at 10 µM;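 active = calcium-response B-score plate-corrected more than 3 library SD below zero, starting fluorescence within 5 deviations, no agonist response on first addition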;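 also: peak minus trough fluorescence over baseline after final BAM8-22 challenge near maximal dose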
# Target sequence (Q96LB2 whole entry, looked up): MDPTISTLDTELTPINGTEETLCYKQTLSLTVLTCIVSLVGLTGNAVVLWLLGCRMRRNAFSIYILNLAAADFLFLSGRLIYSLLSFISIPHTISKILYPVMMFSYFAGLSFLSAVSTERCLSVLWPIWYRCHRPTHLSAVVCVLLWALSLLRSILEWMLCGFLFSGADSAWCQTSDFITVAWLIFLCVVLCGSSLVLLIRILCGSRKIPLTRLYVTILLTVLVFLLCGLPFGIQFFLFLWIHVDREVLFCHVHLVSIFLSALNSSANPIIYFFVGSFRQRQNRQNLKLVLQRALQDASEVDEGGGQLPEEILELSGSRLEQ
# MrgX1 allo act = allosterically activates human MrgX1 receptor signaling; 310,000 tested, 0.63% active; MrgX1-HEK293, Fluo-4 calcium flux, FDSS; active compounds read high; B-score at 10 µM;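 active = plate-corrected calcium response at least 3 library SD above typical, normal starting fluorescence, not activating the receptor alone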;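 also: compound read alongside a low EC10 to EC30 dose of BAM8-22 agonist; peak minus trough fluorescence over baseline measured at the second addition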
# MrgX1 agonist = human MrgX1 receptor agonism, primary screen. AID 588627. 310,000 tested, 0.44% active. MrgX1-HEK293 cells, Fluo-4 calcium fluorescence, agonist mode; active compounds read high. B-score at 10 µM. Q96LB2;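 active = calcium response B-score plate-corrected fluorescence ratio at least 3 library SD, with starting fluorescence B-score inside 5 SD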
#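 times = overnight plating, then 30 min 37 °C plus 30 min room-temperature dye loading | assay system = stable human MrgX1 HEK293 cell line | input = fifteen thousand cells per well | signal = kinetic calcium dye fluorescence, Fluo-4 NW | dosing = compound delivered in addition one of three | read-out = B-scored fluorescence response ratio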
# RGS4 block = human RGS4 inhibition | P49798 | HEK293 M3R/RGS4 inducible, Fluo-4 calcium flux; active compounds read high; triggered by carbachol at its EC20 | B-score at 10 µM | 310,000 tested, 0.45% active | AID 463165;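 active = B-score, a plate-corrected calcium signal, over three deviations above library mean, with baseline fluorescence within five deviations of library mean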;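 also: RGS4 expression induced by doxycycline in cells with stable M3 receptor; B-score is computed from the integrated fluorescence ratio over baseline after carbachol; higher B-score means a larger calcium signal and so more RGS4 inhibition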
# Target sequence (P49798 whole entry, looked up): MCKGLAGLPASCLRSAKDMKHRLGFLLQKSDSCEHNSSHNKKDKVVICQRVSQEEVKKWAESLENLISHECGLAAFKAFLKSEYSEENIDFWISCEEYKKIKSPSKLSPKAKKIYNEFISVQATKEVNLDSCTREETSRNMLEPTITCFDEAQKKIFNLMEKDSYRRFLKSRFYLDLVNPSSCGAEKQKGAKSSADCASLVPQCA
# Starred values were filed as active, the others as inactive; i = inactive; . = not tested or not shown. The list is not random: actives were taken first. Their share in the collection is about 3.5%.
SMILES,RGS4 pot,MrgX1 antag,MrgX1 allo act,MrgX1 agonist,RGS4 block
O=C(O)c1ccc(N2C(=O)/C(=C/c3ccc(-c4ccc([N+](=O)[O-])cc4)o3)C=C2c2ccccc2)cc1,-7*,i,i,i,i
Cc1ccc(S(=O)(=O)N2[C@@H](c3ccccc3)C(C(=O)O)=CC[C@H]2c2cccc(C)c2)cc1,.,i,i,i,.
Nc1sc(-c2ccccc2)n[n+]1Cc1cccc2cccnc12,-7.1*,-4.7*,i,i,i
CCOC(=O)c1ccc2ncc(C(=O)OCC)c(Nc3ccc(N4CCOCC4)cc3)c2c1,-7.5*,i,i,i,i
COc1ccc(C(=O)CSc2nnc(CCc3ccccc3)n2-c2ccccc2)cc1,i,-6.4*,i,i,i
Cc1ccc(C(=O)O)cc1-c1ccc(C=C2C(=O)c3ccccc3C2=O)o1,i,i,i,41*,i
COc1cc2c(cc1OC)CN(C(=O)c1cc(S(=O)(=O)N3CCOCC3)c(Cl)cc1Cl)CC2,i,i,i,i,i
COc1cccc(C(=O)N/N=C2\SCC(=O)N2Cc2ccc3c(c2)OCO3)c1,i,-5.6*,i,i,i
CCCNC(=O)Cn1c(=O)/c(=C\c2ccc(-c3cccc([N+](=O)[O-])c3)o2)s/c1=C\C(=O)C(C)(C)C,i,-6.8*,i,i,i
CCOc1cnc(-c2ccc(Cl)cc2)o1,i,i,i,i,i
CC(C)(C)C1CCc2c(C(=O)NNC(=O)/C=C/C(=O)O)csc2C1 (centres undefined),i,-6.4*,i,i,i
Cc1ccc(C)c(-c2cc(C(=O)Nc3cccc(C(=O)O)c3)c3ccccc3n2)c1,i,i,i,i,i
CCS(=O)(=O)C1=NN2C(=N)/C(=C\c3ccc(OC(=O)c4ccco4)c(Br)c3)C(=O)N=C2S1,i,i,i,73*,i
COc1ccc(O)c(/C=N/Nc2nc(Nc3ccccc3)nc(-n3nc(C)cc3C)n2)c1,-8.5*,i,i,i,i
COc1ccc(-c2[nH]ncc2CN2CCCO2)cc1F,i,i,i,i,i
CCCCOc1ccc(/C=C2/Sc3ccccc3C2=O)cc1,i,i,i,i,i
Cc1ccc(C)c(N2CCN(c3ncccc3[N+](=O)[O-])CC2)c1,i,i,i,i,i
COc1ccc(CN2CCC(CO)(Cc3ccccc3C(F)(F)F)CC2)c(F)c1,-7.1*,i,i,i,i
O=C(c1ccco1)N(CCC(c1ccccc1)c1ccco1)Cc1ccccc1 (centres undefined),i,i,i,i,i
Cc1cccc(NC(=S)N(Cc2cccs2)Cc2cc3cc(C)cc(C)c3[nH]c2=O)c1,i,-5.4*,i,i,i
CCCCCCN1N=C(C)C(C(=O)c2ccc(Cl)cc2)C1=O (centres undefined),i,i,i,66*,i
COc1ccc(C(=O)/C=C(/C)N(C)C)cc1,i,i,i,i,i
NS(=O)(=O)c1ccc(CNC(=O)/C=C/c2cccc(Cl)c2)cc1,i,i,i,i,i
CCOP(=O)(c1ccc(N(C)C)cc1)C(O)c1cc(OC)c(OC)c(OC)c1 (centres undefined),i,-4.8*,i,i,i
CCCN(CC(=O)Nc1ccccc1C)C(=O)c1ccc(C)c(S(=O)(=O)N2CCCCC2)c1,i,-5.4*,i,i,i
SMILES,RGS4 pot,MrgX1 antag,MrgX1 allo act,MrgX1 agonist,RGS4 block
Cn1nc(C(=O)Nc2nc(-c3ccc(F)cc3)cs2)ccc1=O,i,i,i,i,i
O=C(C1CCN(c2nnc(-n3cccc3)s2)CC1)N1CCN(Cc2ccc3c(c2)OCO3)CC1,i,i,i,i,i
COc1cccc(CN2CCNC(=O)C2CC(=O)N(C)C2CCOCC2)c1 (centres undefined),i,i,i,i,i
CCOc1ccccc1C(=O)Nc1cccc(-c2nnc(-c3ccccc3)o2)c1,-7.2*,i,i,i,i
CC(=O)C1C(c2ccc([N+](=O)[O-])cc2)c2c(noc2C)CC1(C)O (centres undefined),-8.5*,i,i,i,i
COC(=O)/C=c1\[nH]c2nnc(C)n2c1=O,i,i,i,i,i
BrC(=C\c1ccccc1)/C=N/Nc1nc(N2CCOCC2)nc(N2CCOCC2)n1,i,i,i,i,i
O=[N+]([O-])c1ccc(-n2nncc2-c2ccc(Cl)cc2)cc1,i,-4.9*,i,i,i
CC(=O)Nc1sc(N/N=C/c2ccccc2)nc1-c1ccc(C)cc1,i,i,i,i,i
Cc1oc(C)c(C(=O)O)c1C(=O)O,i,i,i,i,i
COC(=O)c1sc(-c2ccc(Cl)cc2)cc1NC(=O)c1ccccc1C(=O)O,i,i,i,i,i
N#C/C(=C(/O)COC(=O)Cc1c[nH]c2ccccc12)c1nc2ccccc2[nH]1,i,-4.9*,i,i,i
CC1=C(C)/C(=N\OS(=O)(=O)c2ccccc2)C=CC1=O,i,i,i,33*,i
Cc1nn(Cc2ccccc2)c(Cl)c1/C=C/C(=O)OC(C)C(=O)N1CCCC1 (centres undefined),i,-5.9*,i,i,i
CC(C)N1CCc2c(sc(NC(=O)c3cc(-c4cccs4)nc4ccccc34)c2C(N)=O)C1,-11*,i,i,i,i
Cc1nn(CC(=O)N2CCN(Cc3ccccc3)CC2)c(=O)c2ccccc12,i,i,6.9*,i,i
COc1ccc(N=CC2=C(O)CC(C)(C)CC2=O)cc1,i,-6.5*,i,i,i
CCn1nc(C)cc1-c1nnc(Sc2ncc([N+](=O)[O-])s2)n1C,-7.9*,i,i,38*,i
COCC(C)n1c(SCc2ccc(C(=O)OC)cc2)nc2ccccc2c1=O (centres undefined),i,i,i,i,i
CN1CCN(S(=O)(=O)c2ccc(NS(=O)(=O)c3ccccc3)cc2)CC1,i,i,i,i,i
COc1ccc(/C=C/C(=O)NC(=S)NNC(=O)c2c(-c3ccccc3)noc2C)cc1,i,i,i,29*,i
O=[N+]([O-])c1cccc(-c2ccc(CN3CCCCC3)o2)c1,i,i,i,i,i
COCCNC(=O)CN(Cc1ccccc1)C(=O)CCC(=O)Nc1nccs1,i,i,i,i,i
O=C1CN(CC(=O)Nc2cccc(Cl)c2Cl)c2ccccc2N1,i,i,i,i,i
COCc1ccc(CN2CCCC(C(=O)Nc3ccc(-c4cccc(OC)c4)cc3)C2)o1 (centres undefined),i,i,i,i,i
O=c1[nH]cnc2c1cnn2Cc1ccccc1,.,i,i,i,.
